Measured values: ChEMBL document CHEMBL1833879, “Anti-obesity effects of the methanolic extract and chakasaponins from the flower buds of Camellia sinensis in mice” (2011)
Active and inactive are the calls of the source. No cut-off for these calls is given here.

Tests used:
Mus musculus [1] = assay: Antiobesity activity in ddY mouse assessed as inhibition of AgRP mRNA level in hypothalamus at 50 mg/kg, po for 4 days relative to control; format: functional
In short: (§1)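 Male ddY mice dosed po once daily at 15:00–17:00 for 4 d. Hypothalamus dissected 1 h after final dose, held in RNAlater, total RNA extracted. NPY and AgRP mRNA quantified by SYBR qPCR (40 cycles, annealing 58 °C) by relative quantification normalised to β-actin and expressed as ratio to control; n = 6, mean ± SEM.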

Mus musculus [2] = assay: Antiobesity activity in ddY mouse assessed as inhibition of neuropeptide Y mRNA level in hypothalamus at 25 mg/kg, po for 4 days relative to control; format: functional; in short: as §1
Mus musculus [3] = assay: Antiobesity activity in ddY mouse assessed as inhibition of AgRP mRNA level in hypothalamus at 25 mg/kg, po for 4 days relative to control; format: functional; in short: as §1
Mus musculus [4] = assay: Antiobesity activity in ddY mouse assessed as food intake at 50 mg/kg, po measured upto 3 days (RVb = 15.2 g); format: functional
Mus musculus [5] = assay: Antiobesity activity in ddY mouse assessed as inhibition of neuropeptide Y mRNA level in hypothalamus at 50 mg/kg, po for 4 days relative to control; format: functional; in short: as §1
Ileum [6] = assay: Induction of 5-HT release from ddY mouse ileum assessed per gram of tissue at 1000 µM after 20 mins by HPLC (RVb = 11.2 +/- 1.3 ng/g tissue)
Mus musculus [7] = assay: Antiobesity activity in capsaicin treated ddY mouse assessed as gastric emptying at 25 mg/kg, po measured for 30 mins by Phenol red method (RVb = 87.7 +/- 2.3 %); format: functional, Stomach
Ileum [8] = assay: Induction of 5-HT release from ddY mouse ileum assessed as remaining 5-HT per gram of tissue at 1000 µM after 20 mins by HPLC (RVb = 68.8 +/- 12.4 ng/g tissue)
Mus musculus [9] = assay: Antiobesity activity in ddY mouse assessed as inhibition of food intake at 50 mg/kg, po; format: functional, organism-based; set-up: dose 50 mg/kg
Ileum [10] = assay: Induction of 5-HT release from ddY mouse ileum assessed as remaining 5-HT per gram of tissue at 100 uM after 20 mins by HPLC (RVb = 68.8 +/- 12.4 ng/g tissue)
Mus musculus [11] = assay: Antiobesity activity in capsaicin-treated ddY mouse assessed as reduction in food intake at 50 mg/kg, po for 3 days; format: functional, organism-based; set-up: dose 50 mg/kg
Mus musculus [12] = assay: Antiobesity activity in ddY mouse assessed as gastric emptying at 50 mg/kg, po measured for 30 mins by Phenol red method (RVb = 90.4 +/- 1.2 %); format: functional, Stomach
Mus musculus [13] = assay: Antiobesity activity in capsaicin treated ddY mouse assessed as inhibition of gastric emptying at 50 mg/kg, po measured for 30 mins by Phenol red method (RVb = 87.7 +/- 2.3 %); format: functional, Stomach; set-up: scale not given: the % may be the effect or the level left
Mus musculus [14] = assay: Antiobesity activity in ddY mouse assessed as gastric emptying at 25 mg/kg, po measured for 30 mins by Phenol red method (RVb = 90.4 +/- 1.2 %); format: functional, Stomach
Ileum [15] = assay: Induction of 5-HT release from ddY mouse ileum assessed per gram of tissue at 100 µM after 20 mins by HPLC (RVb = 11.2 +/- 1.3 ng/g tissue)
Ileum [16] = assay: Induction of 5-HT release from ddY mouse ileum assessed as remaining 5-HT per mg of protein at 100 µM after 20 mins by HPLC (RVb = 0.861 +/- 0.164 ng/mg protein)
Ileum [17] = assay: Induction of 5-HT release from ddY mouse ileum assessed as remaining 5-HT per mg of protein at 1000 µM after 20 mins by HPLC (RVb = 0.861 +/- 0.164 ng/mg protein)
Mus musculus [18] = assay: Antiobesity activity in ddY mouse assessed as gastric emptying at 50 mg/kg, po measured for 30 mins by Phenol red method (RVb = 86.6 +/- 1.8 %); format: functional, Stomach
Mus musculus [19] = assay: Antiobesity activity in ddY mouse assessed as gastric emptying at 25 mg/kg, po measured for 30 mins by Phenol red method (RVb = 86.6 +/- 1.8 %); format: functional, Stomach
Mus musculus [20] = assay: Antiobesity activity in capsaicin-treated ddY mouse assessed as gastric emptying at 25 mg/kg, po measured for 30 mins by Phenol red method (RVb = 85.8 +/- 2 %); format: functional, Stomach
Mus musculus [21] = assay: Antiobesity activity in capsaicin treated ddY mouse assessed as gastric emptying at 50 mg/kg, po measured for 30 mins by Phenol red method (RVb = 85.8 +/- 2 %); format: functional, Stomach

Structure (SMILES): CC1(C)C[C@H]2C3=CC[C@@H]4[C@@]5(C)CC[C@H](O[C@@H]6O[C@H](C(=O)O)[C@@H](O)[C@H](O[C@@H]7OC[C@H](O)[C@H](O)[C@H]7O[C@@H]7OC[C@@H](O)[C@H](O)[C@H]7O)[C@H]6O[C@@H]6O[C@H](CO)[C@H](O)[C@H](O)[C@H]6O)C(C)(C)[C@@H]5CC[C@@]4(C)[C@]3(C)[C@@H](O)[C@@H](O)[C@@]2(CO)[C@@H](O)[C@@H]1O
- inhibition (Mus musculus [1]): inactive
- inhibition (Mus musculus [2]): inactive
- inhibition (Mus musculus [3]): inactive

Structure (SMILES): C/C=C(\C)C(=O)O[C@H]1[C@H](OC(C)=O)[C@]2(CO)[C@H](O)[C@H](O)[C@]3(C)C(=CC[C@@H]4[C@@]5(C)CC[C@H](O[C@@H]6O[C@H](C(=O)O)[C@@H](O)[C@H](O[C@@H]7OC[C@H](O)[C@H](O)[C@H]7O[C@@H]7OC[C@@H](O)[C@H](O)[C@H]7O)[C@H]6O[C@@H]6O[C@H](CO)[C@H](O)[C@H](O)[C@H]6O)C(C)(C)[C@@H]5CC[C@]43C)[C@@H]2CC1(C)C [CHAKASAPONIN III]
- Activity (Mus musculus [4]): 12.6 g

Structure (SMILES): C/C=C(\C)C(=O)O[C@H]1[C@H](OC(=O)/C(C)=C/C)[C@]2(CO)[C@H](O)[C@H](O)[C@]3(C)C(=CC[C@@H]4[C@@]5(C)CC[C@H](O[C@@H]6O[C@H](C(=O)O)[C@@H](O)[C@H](O[C@@H]7OC[C@H](O)[C@H](O)[C@H]7O[C@@H]7OC[C@@H](O)[C@H](O)[C@H]7O)[C@H]6O[C@@H]6O[C@H](CO)[C@H](O)[C@H](O)[C@H]6O)C(C)(C)[C@@H]5CC[C@]43C)[C@@H]2CC1(C)C [CHAKASAPONIN II]
- fold change (FC) (Mus musculus [5]): 0.63
- Activity (Ileum [6]): 28.3 ng/g
- Activity (Mus musculus [7]): 81.4%
- Activity (Ileum [8]): 31.6 ng/g
- inhibition (Mus musculus [9]): Active
- Activity (Ileum [10]): 50.8 ng/g
- Activity (Mus musculus [11]): Active
- Activity (Mus musculus [12]): 57.6%
- Activity (Mus musculus [13]): 67.1%
- Activity (Mus musculus [14]): 77.9%
- fold change (FC) (Mus musculus [1]): 1.03
- Activity (Ileum [15]): 15.6 ng/g
- Activity (Ileum [16]): 0.659 ng/mg
- fold change (FC) (Mus musculus [2]): 1.09
- Activity (Ileum [17]): 0.396 ng/mg
- fold change (FC) (Mus musculus [3]): 1.08

Structure (SMILES): C/C=C(\C)C(=O)O[C@H]1[C@H](OC(C)=O)[C@]2(CO)[C@H](O)C[C@]3(C)C(=CC[C@@H]4[C@@]5(C)CC[C@H](O[C@@H]6O[C@H](C(=O)O)[C@@H](O)[C@H](O[C@@H]7OC[C@H](O)[C@H](O)[C@H]7O[C@@H]7OC[C@@H](O)[C@H](O)[C@H]7O)[C@H]6O[C@@H]6O[C@H](CO)[C@H](O)[C@H](O)[C@H]6O)C(C)(C)[C@@H]5CC[C@]43C)[C@@H]2CC1(C)C [CHAKASAPONINS I]
- Activity (Mus musculus [4]): 10.5 g
- Activity (Mus musculus [18]): 55.7%
- Activity (Mus musculus [19]): 76.4%
- Activity (Mus musculus [20]): 79.2%
- Activity (Mus musculus [21]): 68%
